Source: paper PMC10922812 (Antiviral research, 2024)

How the values were obtained:
SVGA cells = assay: MTS cell viability assay, SVGA cells; assay type: cell-based, human
HEK-2C cells = assay: MTS cell viability assay, HEK-2C cells; assay type: cell-based
JCPyV [1] = assay: JCPyV infection by ICW assay; assay type: cell-based, JC polyomavirus; details: for % JCPyV infection (ICW, TAg): MOI = 1 FFU/cell, 48 h, vs DMSO control (Fig. 2); for JCPyV infection (ICW validation of screen hits): cell type not stated, data not shown
JCPyV [2] = assay: JCPyV infection by FFU infectivity assay; assay type: cell-based, JC polyomavirus; details: 48 h, vs DMSO control
SV40 [3] = assay: SV40 infection by FFU infectivity assay; assay type: cell-based, simian virus 40; details: Vero cells, MOI = 1 FFU/cell, 48 h
pERK = pERK assay by ICW; assay type: cell-based; details: 24 h treatment, no virus
SV40 [4] = details: ref Dobson, Mankouri and Whitehouse 2020; cited from earlier work
MCPyV = details: ref Dobson, Mankouri and Whitehouse 2020; cited from earlier work
JCPyV [5] = assay: NCC drug screen, In-Cell Western; assay type: cell-based, JC polyomavirus; details: inhibitor 10 μM, SVGA cells, MOI = 0.5 FFU/cell, 72 h, VP1 ICW
Vero cells = assay: MTS cell viability assay, Vero cells; assay type: cell-based, African green monkey; details: vs DMSO control
RPTEC = assay: MTS cell viability assay, RPTEC; assay type: cell-based, human; details: RPTEC 48 h, vs DMSO control
HeLa cells = assay: MTS cell viability assay, HeLa cells; assay type: cell-based; details: HeLa 24 h, vs DMSO control
BKPyV = BKPyV infection by FFU infectivity assay; assay type: cell-based, BK polyomavirus; details: Vero cells, MOI = 4 FFU/cell, 72 h
How it was run: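 Vero E6 cells at 70% confluence were pre-treated 1 h at 37°C with test compound in 10% DMEM (triplicate wells). Infection ran 2 h at 37°C without compound, then cells were refed with compound-containing DMEM for 72 h. Cells were PFA-fixed and stained for VP1 (1:40) with DAPI. % infection was VP1+ cells over DAPI+ cells per 20X field, 5 fields/well.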

SARS-CoV-2 [6] = assay type: cell-based; details: Vero cells, TCID50 = 0.025/cell, 24 h
reovirus [7] = assay: Reovirus infection by FFU infectivity assay; assay type: cell-based; details: HeLa cells, MOI = 300 FFU/cell, 24 h
How it was run: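 HeLa cells at 70% confluence were pre-treated 1 h at 37°C with test compound in 10% DMEM (triplicate wells). Infection ran 1 h at RT without compound, then cells were refed with compound-containing DMEM for 24 h at 37°C. Cells were PFA-fixed and stained with reovirus antisera (1:500), anti-rabbit secondary and DAPI. % infection was positive over DAPI+ cells per 10X field, 5 fields/well.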

JCPyV [8] = assay: JCPyV-647 attachment by flow cytometry; assay type: cell-based, JC polyomavirus; details: HEK-2C cells pre-treated 1 h, virus on ice 1 h, vs DMSO
JCPyV [9] = assay: JCPyV infectious clone transfection, VP1+ nuclei by FFU assay; assay type: cell-based, JC polyomavirus; details: SVGA cells, TFP 15 μM, day 3 or day 7
How it was run: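 SVGA cells at 50% confluence were pre-treated 1 h at 37°C with test compound or DMSO. They were transfected with 2 μg/well linearized JC pUC19 (pUC19 control) using Fugene 6 (1.5 μl:1 μg DNA) with compound present. Medium was replaced with 10% MEM after 6 h. Cells were fixed and stained for VP1 (1:40). % VP1+ nuclei was VP1+ over DAPI+ cells at 10X, 5 fields/well.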

reovirus [10] = details: ref Mainou, Zamora et al. 2013; cited from earlier work
SARS-CoV-2 [11] = details: ref Yuan, Dong et al. 2022; cited from earlier work
[12] = ref Kang, Hong et al. 2017; cited from earlier work
[13] = HEK-2C cells, MOI = 0.5 FFU/cell
[14] = SVGA 48 h, MTS, vs DMSO control
[15] = HEK-2C 48 h, MTS, vs DMSO control
[16] = primary RPTECs, MOI = 2 FFU/cell

Question: What does the source list for `COc1ccc2cc1Oc1ccc(cc1)C[C@H]1c3cc(c(OC)cc3CCN1C)Oc1c(OC)c(OC)cc3c1[C@H](C2)N(C)CC3` [Tetrandrine]?
Answer: Concentration with % Viability ≥ 100% (SVGA cells; human, 48 h): 10 µM; Concentration with % Viability < 80% (HEK-2C cells; human, 48 h): 10 µM; Concentration with % Viability ≥ 90% (HEK-2C cells; human, 48 h): 7 µM; Concentration with % Viability ≥ 95% (HEK-2C cells; human, 48 h): 1 µM; % JCPyV infection (ICW, TAg) (JCPyV [1]; HEK-2C cells): significant reduction in infection; % JCPyV infection (ICW, TAg) (JCPyV [1]; SVGA cells): slight, but not statistically significant, increase; % JCPyV infection (FFU, TAg) (JCPyV [2]; [13]): significantly impaired; % JCPyV infection (FFU, TAg) (JCPyV [2]; SVGA cells, MOI = 1 FFU/cell): not impacted; % SV40 infection (FFU, VP1) (SV40 [3]): potently inhibited; % pERK expression (ICW) (pERK; HEK-2C cells): reduction in pERK levels; % pERK expression (ICW) (pERK; SVGA cells): dramatic increase in pERK; SV40 infection (SV40 [4]): drastically reduced; MCPyV infection (MCPyV): drastically reduced

Question: For `O=C1CN(/N=C/c2ccc(-c3ccc([N+](=O)[O-])cc3)o2)C(O)=N1` [dantrolene sodium], which “JCPyV infection in NCC drug screen (hit by normalized z-score)” value (JCPyV [5]) is on record?
Answer: hits

Question: What about the “JCPyV infection (ICW validation of screen hits)” value (JCPyV [1]) of the same molecule?
Answer: did not significantly reduce infection

Question: For `CN1CCN(CCCN2c3ccccc3Sc3ccc(C(F)(F)F)cc32)CC1` [TFP, trifluoperazine], which “JCPyV infection in NCC drug screen (hit by normalized z-score)” value (JCPyV [5]) is on record?
Answer: hits

Question: What about the “Concentration with % Viability < 80%” value (SVGA cells; [14]) of the same molecule?
Answer: 30 µM

Question: What about the “Concentration with % Viability ≥ 90%” value (SVGA cells; [14]) of the same molecule?
Answer: 20 µM

Question: What about the “Concentration with % Viability ≥ 100%” value (SVGA cells; SVGA 7 days, MTS, vs DMSO control) of the same molecule?
Answer: 15 µM

Question: What about the “Concentration with % Viability < 80%” value (HEK-2C cells; [15]) of the same molecule?
Answer: 30 µM

Question: And the “Concentration with % Viability ≥ 85%” value (HEK-2C cells; [15])?
Answer: 20 µM

Question: And the “Concentration with % Viability ≥ 100%” value (HEK-2C cells; [15])?
Answer: 7.5 µM

Question: What about the “Concentration with % Viability ≥ 100%” value (Vero cells; Vero 24 h) of the same molecule?
Answer: 10 µM

Question: And the “Concentration with % Viability ≥ 100%” value (Vero cells; Vero 48 h)?
Answer: 20 µM

Question: And the “Concentration with % Viability < 80%” value (Vero cells; Vero 72 h)?
Answer: 30 µM

Question: And the “Concentration with % Viability ≥ 100%” value (Vero cells; Vero 72 h)?
Answer: 15 µM

Question: And the “Concentration with % Viability ≥ 90%” value (RPTEC)?
Answer: 7.5 µM

Question: And the “Concentration with % Viability ≥ 95%” value (RPTEC)?
Answer: 5 µM

Question: What about the “Concentration with % Viability < 80%” value (HeLa cells) of the same molecule?
Answer: 15 µM

Question: And the “Concentration with % Viability ≥ 80%” value (HeLa cells)?
Answer: 10 µM

Question: And the “Concentration with % Viability ≥ 100%” value (HeLa cells)?
Answer: 7.5 µM

Question: And the “% JCPyV infection (ICW, TAg)” value (JCPyV [1]; HEK-2C cells)?
Answer: significant reduction in JCPyV infection

Question: And the “% JCPyV infection (ICW, TAg)” value (JCPyV [1]; SVGA cells)?
Answer: significant reduction in JCPyV infection

Question: And the “% JCPyV infection (FFU, TAg)” value (JCPyV [2]; [13])?
Answer: significant reduction of JCPyV infection

Question: What about the “% JCPyV infection (FFU, TAg)” value (JCPyV [2]; SVGA cells, MOI = 1 FFU/cell) of the same molecule?
Answer: significant reduction of JCPyV infection

Question: What about the “% JCPyV infection (FFU, TAg)” value (JCPyV [2]; [16]) of the same molecule?
Answer: significantly reduced JCPyV infection

Question: And the “% SV40 infection (FFU, VP1)” value (SV40 [3])?
Answer: significantly reduced

Question: What about the “% BKPyV infection (FFU)” value (BKPyV) of the same molecule?
Answer: significantly reduced

Question: What about the “% SARS-CoV-2 infection (FFU, NP)” value (SARS-CoV-2 [6]) of the same molecule?
Answer: dramatically impaired SARS-CoV-2 infection

Question: And the “% reovirus infection (FFU)” value (reovirus [7])?
Answer: not impacted

Question: And the “JCPyV attachment (JCPyV-647, flow cytometry)” value (JCPyV [8])?
Answer: no significant difference in JCPyV attachment

Question: What about the “% VP1+ nuclei after transfection of JCPyV infectious clone” value (JCPyV [9]) of the same molecule?
Answer: modest reduction in JCPyV VP1+ cells

Question: What about the reovirus infection (reovirus [10]) of the same molecule?
Answer: not impacted

Question: What about the SARS-CoV-2 infection (SARS-CoV-2 [11]) of the same molecule?
Answer: inhibited

Question: And the “crossing the blood-brain barrier” value [12]?
Answer: capable of crossing the blood-brain barrier

Question: What does the source list for `NCCCCCCNS(=O)(=O)c1cccc2c(Cl)cccc12` [W-7]?
Answer: % JCPyV infection (ICW, TAg) (JCPyV [1]; HEK-2C cells): decreased JCPyV infection; % JCPyV infection (ICW, TAg) (JCPyV [1]; SVGA cells): decreased JCPyV infection; % JCPyV infection (FFU, TAg) (JCPyV [2]; [13]): significant reduction of JCPyV infection; % JCPyV infection (FFU, TAg) (JCPyV [2]; SVGA cells, MOI = 1 FFU/cell): significant reduction of JCPyV infection; % SV40 infection (FFU, VP1) (SV40 [3]): significantly reduced; % BKPyV infection (FFU) (BKPyV): significantly reduced; % SARS-CoV-2 infection (FFU, NP) (SARS-CoV-2 [6]): dramatically impaired SARS-CoV-2 infection

Question: With `CCOC(=O)C1=C(C)NC(C)=C(C(=O)OC)C1c1cccc([N+](=O)[O-])c1` (stereo not drawn) [nitrendipine, Nitrendipine] as the molecule, how does the “% JCPyV infection (FFU, TAg)” value (JCPyV [2]; SVGA cells, MOI = 1 FFU/cell) read?
Answer: did not significantly reduce JCPyV infection

Question: Which SV40 infection (SV40 [4]) does the source give for `COc1ccc(CCN(C)CCCC(C#N)(c2ccc(OC)c(OC)c2)C(C)C)cc1OC` (stereo not drawn) [Verapamil] here?
Answer: reduces

Question: What about the MCPyV infection (MCPyV) of the same molecule?
Answer: reduces

Question: Which “JCPyV infection in NCC drug screen (hit by normalized z-score)” value (JCPyV [5]) does the source give for `CC1(C)O[C@@H]2[C@@H](CO[C@@]3(COS(N)(=O)=O)OC(C)(C)O[C@@H]23)O1` [topiramate] here?
Answer: hits

Question: And the “JCPyV infection (ICW validation of screen hits)” value (JCPyV [1])?
Answer: did not significantly reduce infection

Question: For `COCCOC(=O)C1=C(C)NC(C)=C(C(=O)OC(C)C)C1c1cccc([N+](=O)[O-])c1` (stereo not drawn) [Nimodipine], which “JCPyV infection in NCC drug screen (hit by normalized z-score)” value (JCPyV [5]) is on record?
Answer: hits

Question: And the “% JCPyV infection (ICW, TAg)” value (JCPyV [1]; HEK-2C cells)?
Answer: modestly reduced

Question: What about the “% JCPyV infection (ICW, TAg)” value (JCPyV [1]; SVGA cells) of the same molecule?
Answer: modestly reduced

Question: What about the “% JCPyV infection (FFU, TAg)” value (JCPyV [2]; SVGA cells, MOI = 1 FFU/cell) of the same molecule?
Answer: did not significantly reduce JCPyV infection

Question: For `COC(=O)C1=C(C)NC(C)=C(C(=O)OC)C1c1ccccc1[N+](=O)[O-]` [Nifedipine], which “JCPyV infection in NCC drug screen (hit by normalized z-score)” value (JCPyV [5]) is on record?
Answer: hits

Question: What about the “% JCPyV infection (ICW, TAg)” value (JCPyV [1]; HEK-2C cells) of the same molecule?
Answer: significant reduction

Question: What about the “% JCPyV infection (FFU, TAg)” value (JCPyV [2]; [13]) of the same molecule?
Answer: significantly reduced JCPyV infection

Question: What about the “% JCPyV infection (FFU, TAg)” value (JCPyV [2]; SVGA cells, MOI = 1 FFU/cell) of the same molecule?
Answer: did not reduce JCPyV infection

Question: And the “% JCPyV infection (FFU, TAg)” value (JCPyV [2]; [16])?
Answer: significantly reduced JCPyV infection

Question: What about the “% SV40 infection (FFU, VP1)” value (SV40 [3]) of the same molecule?
Answer: did not reduce SV40 infection

Question: And the “% pERK expression (ICW)” value (pERK; HEK-2C cells)?
Answer: significant reduction in pERK levels

Question: What about the “% pERK expression (ICW)” value (pERK; SVGA cells) of the same molecule?
Answer: significant reduction in pERK levels

Question: For `Fc1ccc(C(c2ccc(F)cc2)N2CCN(C/C=C/c3ccccc3)CC2)cc1` [flunarizine, Flunarizine], which “% JCPyV infection (ICW, TAg)” value (JCPyV [1]; HEK-2C cells) is on record?
Answer: No significant change in infection

Question: And the “% JCPyV infection (ICW, TAg)” value (JCPyV [1]; SVGA cells)?
Answer: No significant change in infection

Question: And the MCPyV infection (MCPyV)?
Answer: blocks infection
